Calls of active or inactive are those of the source.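 How the source made its calls: active means IC50 at or below 10 µM, the dose giving half-maximal inhibition of the luminescence signal; inactive means IC50 above 10 µM.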
Target: Perilipin-5 (Homo sapiens) + 1-acylglycerol-3-phosphate O-acyltransferase ABHD5 (Homo sapiens) (UniProt Q00G26+Q8WTS1)
Test: inhibition of ABHD5 association with MLDP – biochemical, luminescence, dose response, round 3, late-stage follow-up (AID 652138)
Details: split G. princeps luciferase complementation, 4 h
How it was run: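 Material: Split Gaussia princeps luciferase complementation, LucC-tagged ABHD5 with LucN-tagged MLDP | Compound dosing: Triplicate 10-point threefold series, top nominal 40 µM | Incubation: 4 h at 25 °C plus 30 min readout step | Technique: Coelenterazine luminescence | Control set: DMSO as low control, 25 µM trans-chalcone as high control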

Chain of Perilipin-5 (Homo sapiens) + 1-acylglycerol-3-phosphate O-acyltransferase ABHD5 (Homo sapiens) (Q00G26 whole entry, looked up): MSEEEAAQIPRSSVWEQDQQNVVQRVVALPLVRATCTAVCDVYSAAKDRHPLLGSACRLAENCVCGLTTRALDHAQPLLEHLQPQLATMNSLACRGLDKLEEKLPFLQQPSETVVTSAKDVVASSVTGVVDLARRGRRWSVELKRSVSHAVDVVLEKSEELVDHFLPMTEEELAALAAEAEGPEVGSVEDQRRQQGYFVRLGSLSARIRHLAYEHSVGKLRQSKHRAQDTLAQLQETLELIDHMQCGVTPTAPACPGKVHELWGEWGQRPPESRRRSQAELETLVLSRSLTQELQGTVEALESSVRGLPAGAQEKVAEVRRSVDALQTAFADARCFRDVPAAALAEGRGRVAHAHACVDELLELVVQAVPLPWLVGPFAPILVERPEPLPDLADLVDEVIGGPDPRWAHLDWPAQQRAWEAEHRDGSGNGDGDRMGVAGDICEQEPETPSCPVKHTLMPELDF
Chain of Perilipin-5 (Homo sapiens) + 1-acylglycerol-3-phosphate O-acyltransferase ABHD5 (Homo sapiens) (Q8WTS1 whole entry, looked up): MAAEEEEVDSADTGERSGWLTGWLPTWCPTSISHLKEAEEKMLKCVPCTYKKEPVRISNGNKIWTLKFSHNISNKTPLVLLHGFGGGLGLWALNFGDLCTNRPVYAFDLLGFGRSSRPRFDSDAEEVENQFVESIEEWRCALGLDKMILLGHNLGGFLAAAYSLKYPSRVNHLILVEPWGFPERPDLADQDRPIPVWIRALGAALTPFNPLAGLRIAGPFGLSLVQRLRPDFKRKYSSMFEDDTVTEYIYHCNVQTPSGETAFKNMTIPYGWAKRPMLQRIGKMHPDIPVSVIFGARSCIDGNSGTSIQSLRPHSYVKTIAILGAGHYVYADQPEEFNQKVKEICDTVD

| SMILES | IC50 |
| --- | --- |
| CCCCNC(=O)Nc1ccc2c(c1)N(C)C(=O)c1ccccc1S2 | inactive |
| Cc1ccc2c(CC(=O)N3CCN(S(=O)(=O)c4ccc5c(c4)OCCO5)CC3)coc2c1 | inactive |
| CN1C(=O)c2ccccc2Sc2ccc(NC(=O)NCCCc3ccccc3)cc21 | 4.04 µM |

Next, values leading:

| IC50 | SMILES |
| --- | --- |
| 7.78 µM | CCCCCCCNC(=O)Nc1ccc2c(c1)N(C)C(=O)c1ccccc1S2 |
| 4.71 µM | CCCCCCNC(=O)Nc1ccc2c(c1)N(C)C(=O)c1ccccc1S2 |
| 3.32 µM | CCCCCNC(=O)Nc1ccc2c(c1)N(C)C(=O)c1ccccc1S2 |
